Test results reported in ChEMBL document CHEMBL3297702, “Improving photodynamic inactivation of bacteria in dentistry: highly effective and fast killing of oral key pathogens with novel tooth-colored type-II photosensitizers” (J Med Chem, 2014).
Active and inactive are the calls of the source. The rule behind the calls is not given here.

What was measured:
Actinomyces naeslundii [1] = test: Photodynamic inactivation of Actinomyces naeslundii T14V assessed as reduction of log10 CFU at 1 to 250 uM preincubated for 10 secs followed by irradiation with 50 j/cm'2 for 40 secs measured after 48 hrs by agar plating method; format: functional, organism-based
Summary of the method: (§1)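 A. naeslundii T14V grown overnight at 37 °C, shaken, aerobically in BHI broth. Harvested at stationary phase, resuspended in PBS to 10^7–10^8 bacteria/mL (OD600). Mixed 1:1 with PS (final 0–250 µM) or water, 10 s incubation, then blue photopolymerizer light (1260 ± 50 mW/cm2) or dark. Tenfold dilutions plated on blood agar, aerobic 37 °C 48 h, CFU counted; medians of three independent experiments in triplicate.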

Streptococcus mutans [2] = test: Photodynamic inactivation of Streptococcus mutans ATCC 25175 assessed as reduction of log10 CFU at 5 uM incubated prior to irradiation with 150 j/cm'2 for 120 secs measured after 48 hrs by agar plating method (reference value: <1 no unit); format: functional
Actinomyces naeslundii [3] = test: Photodynamic inactivation of Actinomyces naeslundii T14V assessed as reduction of log10 CFU at 5 uM incubated prior to irradiation with 50 j/cm'2 for 40 secs measured after 48 hrs by agar plating method (reference value: <1 no unit); format: functional; summary of the method: as §1
Streptococcus mutans [4] = test: Photodynamic inactivation of Streptococcus mutans ATCC 25175 assessed as reduction of log10 CFU at 5 uM incubated prior to irradiation with 50 j/cm'2 for 40 secs measured after 48 hrs by agar plating method (reference value: <1 no unit); format: functional
[5] = tested on: Aggregatibacter actinomycetemcomitans; test: Photodynamic inactivation of Aggregatibacter actinomycetemcomitans ATCC 43718 assessed as reduction of log10 CFU at 1 uM incubated prior to irradiation with 50 j/cm'2 for 40 secs measured after 48 hrs by agar plating method (reference value: <1 no unit); format: functional, Y4
Summary of the method: (§2)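 A. actinomycetemcomitans ATCC 43718 cultured overnight in BHI broth under anaerobic conditions, 37 °C with shaking. Stationary-phase cells were spun down, taken up in PBS to 10^7–10^8/mL, and combined 1:1 with PS (final 0–250 µM) or water. After 10 s they were irradiated at 1260 ± 50 mW/cm2 or kept dark. Serial dilutions went onto BHI agar, incubated anaerobically at 37 °C for 48 h, and CFU were scored. Results are medians from 3 experiments × triplicate versus untreated controls.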

Streptococcus mutans [6] = test: Photodynamic inactivation of Streptococcus mutans ATCC 25175 assessed as reduction of log10 CFU at 1 to 250 uM preincubated for 10 secs followed by irradiation with 150 j/cm'2 for 120 secs measured after 48 hrs by agar plating method; format: functional
[7] = tested on: Aggregatibacter actinomycetemcomitans; test: Photodynamic inactivation of Aggregatibacter actinomycetemcomitans ATCC 43718 assessed as reduction of log10 CFU at 1 to 250 uM incubated prior to irradiation with 50 j/cm'2 for 40 secs measured after 48 hrs by agar plating method; format: functional; details: Y4; summary of the method: as §2
Enterococcus faecalis [8] = test: Photodynamic inactivation of Enterococcus faecalis ATCC 29212 assessed as reduction of log10 CFU at 1 to 250 uM preincubated for 10 secs followed by irradiation with 25 j/cm'2 for 20 secs measured after 24 hrs by agar plating method; format: functional, organism-based
Summary of the method: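 E. faecalis ATCC 29212, aerobic overnight BHI culture at 37 °C, was harvested at stationary phase and suspended in PBS at 10^7–10^8 bacteria/mL. It was mixed 1:1 with PS to 0–250 µM final, held 10 s, then illuminated (1260 ± 50 mW/cm2) or kept dark. Dilutions were plated on Mueller-Hinton agar, aerobic 37 °C 24 h, CFU counted. Medians of three independent triplicate experiments, referred to untreated controls.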

Streptococcus mutans [9] = test: Photodynamic inactivation of Streptococcus mutans ATCC 25175 assessed as reduction of log10 CFU at 1 uM incubated prior to irradiation with 150 j/cm'2 for 120 secs measured after 48 hrs by agar plating method (reference value: <1 no unit); format: functional
Actinomyces naeslundii [10] = test: Photodynamic inactivation of Actinomyces naeslundii T14V assessed as reduction of log10 CFU at 1 to 250 uM preincubated for 10 secs followed by irradiation with 150 j/cm'2 for 120 secs measured after 48 hrs by agar plating method; format: functional, organism-based; summary of the method: as §1
Actinomyces naeslundii [11] = test: Photodynamic inactivation of Actinomyces naeslundii T14V assessed as reduction of log10 CFU at 10 uM incubated prior to irradiation with 25 j/cm'2 for 20 secs measured after 48 hrs by agar plating method (reference value: <1 no unit); format: functional; summary of the method: as §1
Actinomyces naeslundii [12] = test: Photodynamic inactivation of Actinomyces naeslundii T14V assessed as reduction of log10 CFU at 100 uM incubated prior to irradiation with 50 j/cm'2 for 40 secs measured after 48 hrs by agar plating method (reference value: <1 no unit); format: functional; summary of the method: as §1
Streptococcus mutans [13] = test: Photodynamic inactivation of Streptococcus mutans ATCC 25175 assessed as reduction of log10 CFU at 10 uM incubated prior to irradiation with 25 j/cm'2 for 20 secs measured after 48 hrs by agar plating method (reference value: <1 no unit); format: functional
Actinomyces naeslundii [14] = test: Photodynamic inactivation of Actinomyces naeslundii T14V assessed as reduction of log10 CFU at 1 to 250 uM preincubated for 10 secs followed by irradiation with 25 j/cm'2 for 20 secs measured after 48 hrs by agar plating method; format: functional, organism-based; summary of the method: as §1
[15] = tested on: Aggregatibacter actinomycetemcomitans; test: Photodynamic inactivation of Aggregatibacter actinomycetemcomitans ATCC 43718 assessed as reduction of log10 CFU at 100 uM incubated prior to irradiation with 150 j/cm'2 for 120 secs measured after 48 hrs by agar plating method relative to control; format: functional, Y4; summary of the method: as §2
Streptococcus mutans [16] = test: Photodynamic inactivation of Streptococcus mutans ATCC 25175 assessed as reduction of log10 CFU at 100 uM incubated prior to irradiation with 150 j/cm'2 for 120 secs measured after 48 hrs by agar plating method (reference value: <1 no unit); format: functional
[17] = tested on: Aggregatibacter actinomycetemcomitans; test: Photodynamic inactivation of Aggregatibacter actinomycetemcomitans ATCC 43718 assessed as reduction of log10 CFU at 10 uM incubated prior to irradiation with 150 j/cm'2 for 120 secs measured after 48 hrs by agar plating method relative to control; format: functional, Y4; summary of the method: as §2
Actinomyces naeslundii [18] = test: Photodynamic inactivation of Actinomyces naeslundii T14V assessed as reduction of log10 CFU at 1 uM incubated prior to irradiation with 25 j/cm'2 for 20 secs measured after 48 hrs by agar plating method (reference value: <1 no unit); format: functional; summary of the method: as §1
Enterococcus faecalis [19] = test: Toxicity in Enterococcus faecalis ATCC 29212 assessed as reduction of log10 CFU at 1 to 250 uM incubated for 10 secs under dark condition measured after 24 hrs by agar plating method; format: organism-based; details: in vivo
Summary of the method: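 Dark controls. Overnight BHI cultures (EF, SM, AN aerobic; AA anaerobic; 37 °C) were washed into PBS at 10^7–10^8 cells/mL. They were mixed 1:1 with photosensitizer at final 0–250 µM and incubated 10 s, 7.5 min or 15 min, then kept in the dark for 20, 40 or 120 s. Tenfold dilutions were plated: EF on Mueller-Hinton agar, aerobic 24 h; SM on BHI agar, aerobic 48 h; AN on blood agar, aerobic 48 h; AA on BHI agar, anaerobic 48 h; all at 37 °C. CFU were compared with untreated controls; medians of three independent experiments in triplicate.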

## O=C1C(C[n+]2ccccc2)=Cc2cccc3cccc1c23.[Cl-]
Actinomyces naeslundii [1]
  Activity: Active
Streptococcus mutans [2]
  log10cfu: >6
Actinomyces naeslundii [3]
  log10cfu: <5
Streptococcus mutans [4]
  log10cfu: <3
[5]
  log10cfu: <3
Streptococcus mutans [6]
  Activity: Active
[7]
  Activity: Active
Enterococcus faecalis [8]
  Activity: Active
Streptococcus mutans [9]
  log10cfu: <3
Actinomyces naeslundii [10]
  Activity: Active
Actinomyces naeslundii [11]
  log10cfu: > 5
Actinomyces naeslundii [12]
  log10cfu: > 5
Streptococcus mutans [13]
  log10cfu: <3
Actinomyces naeslundii [14]
  Activity: Active
[15]
  log10cfu: >6
Streptococcus mutans [16]
  log10cfu: >6
[17]
  log10cfu: >6
Actinomyces naeslundii [18]
  log10cfu: <1

## C[N+](C)(C)CC1=Cc2cccc3cccc(c23)C1=O.[Cl-]
Actinomyces naeslundii [1]
  Activity: Active
Streptococcus mutans [6]
  Activity: Active
[7]
  Activity: Active
Enterococcus faecalis [8]
  Activity: Active
Actinomyces naeslundii [10]
  Activity: Active
Enterococcus faecalis [19]
  Activity: Non-toxic
Actinomyces naeslundii [14]
  Activity: Active

## C[N+](C)(CCO)CC1=Cc2cccc3cccc(c23)C1=O.[Cl-]
Streptococcus mutans [2]
  log10cfu: <3
Actinomyces naeslundii [3]
  log10cfu: <3
Streptococcus mutans [4]
  log10cfu: <1
[5]
  log10cfu: <3
Streptococcus mutans [9]
  log10cfu: <1
Actinomyces naeslundii [11]
  log10cfu: <3
Actinomyces naeslundii [12]
  log10cfu: > 5
Enterococcus faecalis [19]
  Activity: Non-toxic
Streptococcus mutans [13]
  log10cfu: <1
[15]
  log10cfu: >6
Streptococcus mutans [16]
  log10cfu: >6
[17]
  log10cfu: >6
Actinomyces naeslundii [18]
  log10cfu: <1
